Compound activity deposited in PubChem by The Scripps Research Institute Molecular Screening Center.
UHRF1 MBD2 ctr: UHRF1 methyl-DNA binding inhibition; Q96T88; UHRF1 binding to methylated oligo, TR-FRET; inhibition, % at 4.4 µM; hit rate 0.75% among 370,000; in the data active means inhibition above about 21%;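 further: UHRF1 SRA domain binding a hemimethylated CpG hairpin DNA probe; 0% = median of test compound wells and 100% = reference inhibitor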
PRMT1 FP inh: inhibitors of human PRMT1. Q99873. recombinant PRMT1, activity-based probe fluorescence polarization. inhibition, % at 2.79 µM. hit rate 1.3% among 370,000;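 active means inhibition above about 21% made by adding two undisclosed values, limit read from the data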
LEDGF integ inh: blocks HIV-1 LEDGF/p75-dependent DNA integration; inhibition, % at 3.7 µM; hit rate 0.64% among 370,000; TR-FRET IN-LEDGF/p75 DNA integration, Eu/Cy5; AID 743269;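 active means inhibition above the screen-wide mean plus 3 SD, cut at about 13% in these data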;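 further: signal is the Cy5 over europium emission ratio at 671 and 618 nm; 0% = plate median of compound wells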
SIAE primary: blocks human sialic acid acetylesterase; Q9HAT2; SIAE FP-Rh probe binding, fluorescence polarization; inhibition, % at 9.66 µM; hit rate 0.69% among 370,000;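 active means inhibition above a cutoff: mean of compounds within the control limits plus 3 SD of those, cut at about 17% in these data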;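 further: 0% = plate median of compound wells and 100% = probe without SIAE protein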
TDP2 absorb: blocks human TDP2 phosphodiesterase activity. O95551. recombinant TDP2, T5PNP hydrolysis, p-nitrophenol absorbance 415 nm. inhibition, % at 12.8 µM. hit rate 0.34% among 370,000;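 active means inhibition above the mean of all tested compounds plus 3 SD, set per campaign, cut at about 25% in these data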;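 further: 0% = DMSO with enzyme and 100% = buffer with substrate but no TDP2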
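System – recombinant human TDP2 · Amount – 120 nM TDP2 per well · Buffer or medium – Mg2+-containing Tris-HCl buffer, pH 7.5 · Reagent – T5PNP substrate, 5 mM · Dosing – 12.8 µM single point, 1% DMSO · Incubation – 2 h at 37 °C · Measured by – epi absorbance · Read-out basis – percent inhibition · Benchmarks – high control without enzyme, low control DMSO plus TDP2 · Repeats – singlicate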
MBD2 inh: inhibitors of human MBD2 binding to methylated oligonucleotide. hit rate 0.31% among 370,000. inhibition, % at 4.4 µM. AID 686964. TR-FRET; in the data active means inhibition above about 13%
The depositor's hits bear a star. Most compounds without a hit are left out; they make up all but 3.3% or so of the library.

SMILES | UHRF1 MBD2 ctr | PRMT1 FP inh | LEDGF integ inh | SIAE primary | TDP2 absorb | MBD2 inh
CCN(Cc1cn(Cc2ccccc2)nn1)S(=O)(=O)c1ccc(N2CCCC2)cc1Br | -3 | -2 | 0 | 0 | 4 | 1
CCOc1cc(C(=O)N2CCN=C2SC)cc(OCC)c1OCC | 1 | 24* | 2 | -2 | 8 | -5
Cc1cc2cc(CNC(=O)c3ccc(S(=O)(=O)N4CCCC4)cc3)ccc2n1C | -2 | 3 | -1 | 26* | 7 | -2
CC1=NN(c2ccccc2)C(=O)/C1=C\c1ccc(Oc2ccc([N+](=O)[O-])cc2[N+](=O)[O-])cc1 | 19 | 10 | 31* | 10 | 78* | 15*
COc1ccc(C(=O)NCc2ccc3c(c2)cc(C)n3C)cc1OC | -5 | 24* | -3 | -2 | -7 | -1
Cc1ccc(-n2nc3cc(C)c(N)cc3n2)cc1 | -1 | 3 | 5 | 11 | 2 | -7
COC(=O)c1ccc(=O)n(CC(=O)c2ccc(Cl)cc2)c1 | 27* | 0 | 1 | 0 | 2 | 3
COc1ccc(S[C@]2(C(=O)N3CCN(c4ncccn4)CC3)CC(=O)N(C(=O)/C=C/c3ccccc3)[C@@H]2c2ccc(OC)cc2)cc1 | 4 | 4 | 4 | 4 | -13 | 1
C[C@@H]1COc2cccc(N3CCSCC3)c2S(=O)(=O)N1C | -2 | 0 | 9 | -3 | 4 | 1
CC(=O)c1cc(-c2cccc(C(C)C)c2)c(=O)n2c1CCC2 | -3 | -3 | 4 | 5 | 4 | -8
CC1OC2(C)OC(=N)C1(C#N)C(C#N)(C#N)C2c1ccccc1 (stereo not given) | 5 | 25* | 0 | 2 | -3 | -5
CCOc1cc(/C=N/NC(=O)c2cc(C3CC3)[nH]n2)ccc1O | 21* | -2 | 0 | -2 | -9 | 6
C=CCn1c(SCC(=O)c2ccc(O)c(O)c2)nnc1-c1cccc(Cl)c1 | 3 | 8 | 0 | 3 | -1 | -3
COC(=O)c1ccc2nc(C3CCCCC3)c(Cc3ccc(OC)cc3C)n2c1 | 21* | 2 | -1 | -9 | 0 | 9
COC(=O)c1sccc1NC(=O)Nc1ccccc1F | 23* | -2 | -1 | -2 | -4 | 3
Cc1ccc2c(c1)C1CS(=O)(=O)N(Cc3ccccc3)CN1C2 (stereo not given) | -5 | 3 | 3 | -5 | 10 | -5
O=C(CCc1ccccc1)N[C@H]1[C@H](OC(=O)c2ccc3ccccc3n2)CCC[C@@]12C(=O)N(Cc1ccccc1)c1ccccc12 | 5 | 0 | 4 | -16 | -11 | 4
CC(=O)CC[C@@H]1CC[C@]2(CCCN(C(=O)c3ccco3)C2)O1 | 3 | -1 | -2 | 3 | 5 | 0
CC(=O)c1cnc(-c2cccc(Cl)c2)s1 | 37* | 1 | -2 | 1 | 5 | 5
CCOC(=O)CN1C(=O)CCSc2ccc(Cl)cc21 | 36* | 5 | -2 | -1 | -7 | 1
C[C@H]1C2CC(OC(=O)Nc3ccc4c(c3)OCO4)C(C2)[C@H]2CCCCN21 (stereo not given in full) | 3 | -10 | 1 | -1 | -8 | -3
Fc1cccc(F)c1Cn1ccc2ccc(-c3ccc4ccn(Cc5c(F)cccc5F)c4c3)cc21 | 3 | -1 | 2 | -1 | 1 | -1
CN(C)c1cccc2c1C(=O)c1ccccc1C2=O | -29 | 3 | -8 | 5 | -3 | -27
CC(OC(=O)c1n[nH]c2ccccc12)C(=O)NC1CCCCC1C (stereo not given) | -1 | -3 | -4 | 2 | 4 | 5
O=C(O)c1ccccc1NS(=O)(=O)c1ccc(NN=Cc2ccccc2F)c([N+](=O)[O-])c1 | 33* | 7 | 0 | -2 | 3 | -8
SMILES | UHRF1 MBD2 ctr | PRMT1 FP inh | LEDGF integ inh | SIAE primary | TDP2 absorb | MBD2 inh
CCOC(=O)[C@@]12CN(C(=O)OC(C)(C)C)CC=C1N(Cc1ccc(OC)cc1)C(=O)[C@H]2CC(=O)NCc1ccccc1 | -1 | 0 | -4 | 4 | 0 | -1
CN(C)C(=O)C[C@H]1CC[C@H]2[C@H](COc3ccc(NC(=O)C4CC4)cc3C(=O)N2C)O1 | 3 | -6 | -1 | 1 | 4 | 2
Cc1cc(SCC(=O)N/N=C/c2ccc(O)c(O)c2O)c(C)cc1Br | 1 | 35* | 1 | 35* | -3 | 4
CN(C)c1ccc(NC(=O)CSc2nnc(-c3ccco3)c(-c3ccco3)n2)cc1 | -10 | 12 | 11 | 10 | 7 | -2
N#Cc1c(F)cccc1N1CCOCC1 | 53* | -1 | 2 | 1 | 7 | -2
CCCCC(=O)N[C@H]1CC[C@@]23CCCN2C(=O)CCC[C@H]3[C@H]1CCC | -1 | 1 | 0 | 4 | 3 | -1
O=C(CSc1n[nH]c(=O)n1-c1ccc2c(c1)OCCO2)Nc1ccccc1 | 27* | -6 | 1 | 7 | 21 | -2
Fc1cccc(CSc2ccc(-c3ccco3)nn2)c1 | 0 | 24* | 2 | 4 | -14 | 0
CCOc1ccc(CNC(=S)N/N=C\c2ccc([N+](=O)[O-])cc2)cc1 | -3 | 1 | -1 | 3 | -3 | 1
COC(=O)[C@H]1C[C@]2(C(C=C(C)C)S(=O)(=O)c3ccccc3)c3ccccc3N[C@H]2N1 (stereo not given in full) | 4 | 2 | 3 | -1 | 0 | 8
C=CCN1C(=O)[C@@H](CC(=O)N2CCCC2)[C@]2(C(=O)OC)CCCCC=C12 | -1 | -3 | 9 | -8 | 6 | 0
Cc1nn(-c2ccccc2)c(Cl)c1/C=N/Nc1ccc(S(=O)(=O)Nc2ccccc2C(=O)O)cc1[N+](=O)[O-] | -5 | -1 | 2 | 18* | 3 | -6
N#CCC[C@H]1CC[C@]2(CCCN(C(=O)C3CCCC3)C2)O1 | 4 | 0 | 2 | -1 | 6 | -3
COC(=O)CNC(=O)C1Nc2ccccc2C2C=CCC12 (stereo not given) | -3 | 37* | 3 | 5 | 6 | 2
CCC/C(=N\NC(=O)c1cccc(C)c1)c1ccccc1 | 33* | -2 | 4 | 0 | -5 | 0
Cc1c(C(=O)Nc2ccc(F)c(F)c2)oc2ccc(S(=O)(=O)N3CCCCC3)cc12 | 23* | 2 | -3 | -13 | -10 | 4
Cc1cnc(C(=O)OCC(=O)NC2CCCCCC2)cn1 | 22* | -2 | -1 | 0 | 3 | 1
O=C(CSc1nnc(-c2ccncc2)n1-c1ccc(Br)cc1)c1ccccc1 | 0 | 1 | 0 | -5 | -1 | 0
CC(C)=CCOc1ccc2c(C)c(CC(=O)N3C[C@H]4C[C@@H](C3)c3cccc(=O)n3C4)c(=O)oc2c1C | 35* | -5 | 3 | 5 | 2 | 0
